# Experimental data reported in the EternaBench riboswitch data.
# Tested on: MS2 coat protein
# Test: apparent Kd, MS2 coat protein; higher = weaker binding; RNA-MaP array; FMN 200 µM where present
# Procedure, shortened: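 The apparent Kd is reported as the median of filtered per-cluster binding-curve fits. To get these curves, designs transcribed by stalled E. coli RNA polymerase on Illumina sequencing-chip clusters were titrated with SNAP-549-labelled MS2 coat protein from 0.7 or 1.5 nM, doubling to 3 µM. Titrations were run without and then with constant ligand in 100 mM Tris-HCl pH 7.5, 80 mM KCl, 4 mM MgCl2, BSA, DTT, yeast tRNA and Tween-20, and green signal was normalised to red-channel RNA signal and control-cluster median Fmax.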
# [1] = designed as: ON switch for flavin mononucleotide, no ligand
# [2] = ligand present: flavin mononucleotide, designed as: ON switch for flavin mononucleotide
# [3] = designed as: OFF switch for flavin mononucleotide, no ligand
# [4] = ligand present: flavin mononucleotide, designed as: OFF switch for flavin mononucleotide
Sequence,apparent Kd [1],apparent Kd [2],apparent Kd [3],apparent Kd [4]
AGCUACGUUUCGUAGCAGUGUCAUCGAGAAGGCCUCAUUACAUGAGGAUCACCCAUGUGAGCAUGGGAGGAUAUCGAUGAUACA,406 nM,129 nM,–,–
AGCUACGUUUCGUAGCAGUGUCAUCGAGAAGGCUCAUAAACAUGAGGAUCACCCAUGUAUUCAUGGGAGGAUAUCGAUGAUACA,32.2 nM,6.04 nM,–,–
AGCUAGUCAGGAUAUACGAACACGUCAAAAGACUUGAAGGGACAUGAGGAUCACCCAUGUAGAAGGGACUAGCA,–,–,35.1 nM,123 nM
AGCUAGUCAGGAUAUACGUACAUGUCAUUAGACGUGAAGGGACAUGAGGAUCACCCAUGUAGAAGGGACUAGCU,–,–,37.6 nM,139 nM
AGCUAGUCAGGAUAUGCGAACAUGUCAAAAGACGUGAAGGGACAUGAGGAUCACCCAUGUAGAAGGGACUAGCA,–,–,31.8 nM,35.9 nM
AGCUGUGGCAGAGGAUAUACUACUAUAAUCCAUUGCAAAUAGCGAUGGACAUGAGGAUCACCCAUGUAGAAGGCUGUCACAGCA,–,–,45.6 nM,176 nM
AGCUGUGGCCGAGGAUAUCUAUCUCCAAUAACCGAAAUAUAAUCGGACAUGAGGAUCACCCAUGUAGAGAAGGCGGUCUCAGCA,–,–,20.7 nM,36 nM
AGCUGUGGCCGAGGAUAUCUGUUCCAUAUAACCGAAAUAUAAUCGGACAUGAGGAUCACCCAUGUAGAGAAGGCGGUCUCAGCA,–,–,22.7 nM,24.8 nM
AGCUUGAGAGGAUAUACUUGAGUGAUAAAAGUCUGAUAACUACAUGAGGAUCACCCAUGUAGAAGGCUCUAGCA,–,–,18.3 nM,47.8 nM
AGGAAACAUGAGGAUCACCCAUGUAAAAAAGUGGGAGGAUAUACUAGAAGAAACAAAAUAGUAGAAGGCCUAAAAA,47.3 nM,24.9 nM,–,–
AGGAGAAAUGUAGGAUAUGGGCGGGCAUAUGGGCAAAGCGCAUAUGCCCGCCCAGAAGGACAUGAGGAUCACCCAUGUUUCCCU,–,–,13.2 nM,11.1 nM
AGGAGACAUGAGGAUCACCCAUGUGCACGUGGAGGAGGAUAUGCUAGUAGAAGAUAGAAAGCAGAAGGCCUAAGAA,69.2 nM,80.5 nM,–,–
AGGAGACAUGAGGAUCACCCAUGUGCACGUGGAGGAGGAUAUGCUAGUAGAAGAUAGAAUGCAGAAGGCCUAAGAA,72.9 nM,84.8 nM,–,–
AGGAGGUUAGGAUAUGCUGCUCGUCACUUGCGUGAUGAGUAGCAGAAGGGACAUGAGGAUCACCCAUGUAAAAA,–,–,48.5 nM,28.1 nM
AGGAGUAAAGGGAAUAACAUGAGGAUCACCCAUGUAUGGGAGAGAAGGCAGAUCGGAGGACGAUCUGAGGAUAUUUAAACUCUA,72.5 nM,16.8 nM,–,–
AGGAGUAAAGGGAAUAACAUGAGGAUCACCCAUGUAUGGGAGAGAAGGCAGAUUGGAGGACGAUCUGAGGAUAUUUAAACUCUA,53.5 nM,20.1 nM,–,–
AGGAUACACCAGAAGGACAUGAGGAUCACCCAUGUAGGAUAUGGGUACGCCGACAUUAGUCUGCUCUCGGUAGACUUUCCUGAU,75.1 nM,10.4 nM,–,–
AGGAUCCUAUCAAGACAAAUGUACAUGAGGAUCACCCAUGUGCAGGAUAUAGCUAGUUACGGUGGCUAGAAGGGCACACCAAAA,–,–,6.72 nM,14.3 nM
AGGCCGCUACGCCGGCUUCACGCACAGGAUAUGCAGUUACAUGAGGAUCACCCAUGUGGCCAUGUGCAGAAGGGUGGUUCGUUA,109 nM,24.5 nM,–,–
AGGGAGUGAGGAUAUGCUGCUCGUCACUUGCGUGAUGAGUAGCAGAAGGUACAUGAGGAUCACCCAUGUAAAAA,–,–,28.4 nM,19 nM
AGGUAACAUGAGGAUCACCCAUGUACCAAUAAUGCAGGAUAUCGACACGAAAAUACGUGUCGAGAAGGGCAUGAAA,14.1 nM,16.4 nM,–,–

Sequence,apparent Kd [1],apparent Kd [2],apparent Kd [3],apparent Kd [4]
AGGUAACAUGAGGAUCACCCAUGUCAGGAUAUCAGUAAGAUGAGUAUAGAAGAGAGUAUGAGAAGGGACUAUAU,–,–,31 nM,25.6 nM
AGUAACAGAGGAUAUACUGUUUUAUGUGUUUAUUAUUUUGAACAUGAGGAUCACCCAUGUAGAAGGCUGAAUAA,–,–,–,21.9 nM
AGUAACAGAGGAUAUACUGUUUUAUGUGUUUGUUAUUUUAAACAUGAGGAUCACCCAUGUAGAAGGCUGAAUGA,–,–,27.1 nM,25.3 nM
AGUAACAUGCUCAACAUGAGGAUCACCCAUGUACUCUCUUGUAAGGAUAUACAAUCGUAUUGAUAGUAGAAGGUACCAAUUAAG,52.7 nM,51.9 nM,–,–
AGUAAGAUGCAGAAGGUGUCAGCGAGAGCUACGACAUGAGGAUCACCCAUGUACUAGUGAGAGUACGAGGAUAUGCAUCUUACA,37.3 nM,13.9 nM,–,–
AGUAAGAUGCAGAAGGUGUUAGCUAGAGCUACGACAUGAGGAUCACCCAUGUACUAGAAACAGUACAAGGAUAUGCAUCUUACU,18.4 nM,6.43 nM,–,–
AGUAGAUCAGGAUAUACGUGAAAGGUCAAAGUGUCCCUACUACAUGAGGAUCACCCAUGUAGAAGGGAUCUACA,–,–,13.4 nM,14.6 nM
AGUAUGUACGCAGGAUAUACAUGAGGAUCACCCAUGUGGAACAGUGUAGUGCUAGUUGAUCCUCAGUAGAAGGGCGGUCGAAUA,–,–,62.5 nM,91.6 nM
AGUCAUACAGGAUAUACAUGAGGAUCACCCAUGUAAAUCCUAAAAAGAAAAACCUCUUGUAGAAGGGUAUGACA,–,–,14.3 nM,16.3 nM
AGUCGGAGCAGAGGAUAUACAUGAGGAUCACCCAUGUAAAUGGAAUAAGACUGGAAACAGUCAAUGUAGAAGGCUGCUCCGACA,–,–,68.5 nM,673 nM
AGUCGGAGCAGAGGAUAUACAUGAGGAUCACCCAUGUAAUAAAGUGAAGCCUGGAAACAGGCAAUGUAGAAGGCUGCUCCGACA,–,–,28.1 nM,232 nM
AGUCGGAGCAGAGGAUAUACAUGAGGAUCACCCAUGUAAUAUGAUCUAGCCUGGAAACAGGCAAUGUAGAAGGCUGCUCCGACA,–,–,90.3 nM,709 nM
AGUCGGAGCAGAGGAUAUUACAUGAGGAUCACCCAUGUGGAAGAACCAAGCUGGAAACAGCAAUGUAAGAAGGCUGCUCCGACA,–,–,918 nM,430 nM
AGUCUGUGGCAACUAUCCUCACAUGAGGAUCACCCAUGUAGGGAGGAUAUGCAUUUAAAGAAGUGGCAGAAGGCCCUACACGGA,–,–,83.2 nM,32.1 nM
AGUGACUACGUAGGAUAUUAAUUCAUGGACUACAUGAGGAUCACCCAUGUUUAUUUAACAUCAGCUGAGAAGGACGUGGUCACA,28.1 nM,10.6 nM,–,–
AGUGGCUACACAGGAUAUCCCAGCCUCUUGGUGGGAGAAGGGUGAGGUCAGAGACAUGAGGAUCACCCAUGUCUUACAGGAGGA,15.8 nM,8.33 nM,–,–
AGUGUCAUCGAGAAGGCCUCAACAUGAGGAUCACCCAUGUUGCAAAAUGGGAGGAUAUCGCGCGUUCUAAAACGUUUCGUAGCA,54.1 nM,18 nM,–,–
AGUGUCAUCGAGAAGGCCUCAUUAACAUGAGGAUCACCCAUGUAAUAUGGGAGGAUAUCGAUGAUACAGCUACGUUUCGUAGCA,216 nM,55.2 nM,–,–
AGUGUUGGAGGAUAUACAUGAGGAUCACCCAUGUACAUCACACAGUAUAUGAAACCAUGUAGAAGGCCAAUACA,–,–,55.8 nM,73.8 nM
AGUUAAUAUCGAGGAUAUCUCAUGAAUACAUGAGGAUCACCCAUGUGAAUGGGAGAAGGCGAUAUUAACAGCAUGUUACAUGCA,12.6 nM,6.52 nM,–,–
AGUUACAUACUCAACAUGAGGAUCACCCAUGUACUCUCUUGUAAGGAUAUACAUUCGUAUUGAAAGUAGAAGGUACUAAUUAUG,89.1 nM,77.3 nM,–,–
